DDE Tn7 FP inh: DD(E)-Tn7 binding inhibition, primary FP screen; P02675; FP displacement of FITC-Tn7 peptide from fibrin DD(E); 0% = median of compound wells per plate; inhibition, % at 8.3 µM; actives 0.13% (n = 370,000); AID 720508;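 active = inhibition above the mean of compounds falling within the control limits plus 3 SD of them, cut at about 14% in these data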;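 note: 0% = plate median of compound wells and 100% = 10 µM Aha-Tn7 peptide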
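system = human fibrin DD(E) protein | quantity = DD(E) 2 µM final | medium = Tris/NaCl/CaCl2 buffer, pH 7.8 | also added = labelled Tn7 tracer, 0.1 µM | compound dosing = single point at 8.3 µM | timing = compound with protein 10 min, then 3 h after probe, room temperature | signal = FP measurement | benchmarks = Aha-Tn7 high control | repeats = one replicate per compound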
PolyA inhibitor: yeast polyadenylation inhibition; S. cerevisiae SKY197-pL101 polyadenylation reporter, beta-gal luminescence; efflux-impaired pdr1/pdr3 knockout yeast; score 100 = 6 SD above DMSO; actives 0.02% (n = 300,000); AID 1875; activity score, % at 12 µM;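 active = lowest replicate activity score at least 50, where 100 means six control SD above control mean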;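 note: yeast exposed to compound for 9 h at 30 °C; higher score means more reporter readthrough which indicates perturbed polyadenylation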
DDE Tn6 FP inh: DD(E)-Tn6 binding inhibition, primary FP screen. actives 0.21% (n = 370,000). Fibrin DD(E) TRITC-Tn6 fluorescence polarization displacement. inhibition, % at 8.3 µM. AID 720509;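 active = inhibition above a per-campaign cutoff: mean of compounds within control limits plus 3 SD, cut at about 15% in these data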;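 note: 0% = median of all compound wells on the plate and 100% = blocking peptide control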
MT1-MMP act inh: MT1-MMP (human) activation inhibition. P50281. HT1080 RFP-PRO-GFP cells, GFP/RFP ratio fluorescence, overnight; percent of plate control window, DMSO zero. GFP/RFP ratio change, % at 20 µM. actives 0.061% (n = 360,000). AID 651647;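 active = GFP/RFP ratio change of at least 30% with cell ATP level not reduced by more than half and red fluorescence within 50% of control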
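Assay system: RFP-PRO-GFP reporter HT1080 cells; read-out basis: GFP/RFP fluorescence ratio; benchmarks: DMSO wells and RFP-L50D-GFP cells; doses: 20 µM single dose, 1% DMSO; schedule: overnight cell settling, then overnight compound exposure, 37 °C, 5% CO2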
SKN-1 inh: C. elegans SKN-1 inhibition | C. elegans VP596 Pgst-4::GFP/RFP ratio, acrylamide-induced, 24 h | inhibition, % at 21.8 µM | actives 0.49% (n = 360,000) | AID 624304;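 active = interference check ratio from 0.5 to 1.5 plus GFP to RFP signal ratio inhibition reaching or exceeding a fixed threshold, cut at about 30% in these data, passing the limit was not always enough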
DAGLB inhibitor: blocks human DAGLB lipase activity; HEK293T DAGLB membrane lysate, EnzChek fluorogenic substrate; AID 504411; actives 0.059% (n = 340,000); Q8NCG7; inhibition, % at 5.17 µM; in the data active = inhibition above about 34%;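 note: 0% = enzyme with vehicle and 100% = wells lacking enzyme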
Target sequence (Q8NCG7 whole entry, looked up): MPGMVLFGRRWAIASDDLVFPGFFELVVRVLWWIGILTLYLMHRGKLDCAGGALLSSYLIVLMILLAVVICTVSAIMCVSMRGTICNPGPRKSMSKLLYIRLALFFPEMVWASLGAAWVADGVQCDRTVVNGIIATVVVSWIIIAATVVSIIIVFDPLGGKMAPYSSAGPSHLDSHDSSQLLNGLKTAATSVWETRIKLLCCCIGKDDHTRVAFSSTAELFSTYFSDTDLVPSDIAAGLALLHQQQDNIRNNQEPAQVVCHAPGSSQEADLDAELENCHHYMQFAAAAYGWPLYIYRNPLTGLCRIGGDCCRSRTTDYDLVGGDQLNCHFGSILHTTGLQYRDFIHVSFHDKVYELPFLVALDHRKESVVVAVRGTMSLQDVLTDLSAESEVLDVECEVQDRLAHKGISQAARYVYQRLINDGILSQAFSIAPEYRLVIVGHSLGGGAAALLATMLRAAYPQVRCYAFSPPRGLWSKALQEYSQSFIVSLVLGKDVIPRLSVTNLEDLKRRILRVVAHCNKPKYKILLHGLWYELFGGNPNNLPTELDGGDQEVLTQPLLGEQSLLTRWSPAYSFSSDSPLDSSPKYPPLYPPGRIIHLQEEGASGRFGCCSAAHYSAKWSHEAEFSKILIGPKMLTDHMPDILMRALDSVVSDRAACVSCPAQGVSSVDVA
Starred values were filed as active, the others as inactive; . = not tested or not shown; + = active, no number. This is a sample that favours compounds with a hit; in the whole collection about 0.9% have one here.

SMILES	DDE Tn7 FP inh	PolyA inhibitor	DDE Tn6 FP inh	MT1-MMP act inh	SKN-1 inh	DAGLB inhibitor
COc1ccc(/C(N)=N/OC(=O)c2cccs2)cc1	-4	-3	-11	-1	1	-11
COC(=O)c1c(C)[nH]c(O)c1C=Nc1ccc(C#N)cc1	2	10	4	-6	46*	0
OCCN(CCO)c1ccc2ccccc2c1	-4	28	4	4	-11	3
CCOC(=O)CN1CC23C=CC(O2)C(C(=O)NCc2ccc(C)cc2)C3C1=O (centres undefined)	11	0	-1	1	-3	0
Cc1ccc(CSc2ncnc3ccccc23)cc1	4	-21	2	-6	12	-4
CCCn1nc2cc(C(=O)NCc3ccc(OC(F)(F)F)cc3)ccc2c1OCC	-3	-1	0	7	62*	-1
Cc1cccc(NC(=O)NCCN2CCCCC2)c1	0	2	3	1	38*	-4
CCN(CC)S(=O)(=O)c1cccc(-c2nnc(SCC(=O)c3cc(C)n(C4CC4)c3C)o2)c1	1	8	-12	0	42*	2
Cc1cc(CC(C)C)n(-c2nc3ccccc3c(=O)n2OCc2ccccc2)n1	-6	-13	3	.	37*	-10
CN1CCN(/N=C/c2ccc(-c3ccccc3)cc2)CC1	-5	5	3	-3	79*	-2
C=CCNc1nc(-c2ccc(Cl)cc2)cs1	-1	16	-3	3	43*	-5
O=C(/C=C\Nc1cccc(F)c1)c1cccs1	-6	0	-3	-2	69*	-3
C=CCN1C(c2ccccc2)=CS/C1=C(/C#N)c1nnc(N2CCOCC2)n1-c1ccccc1	7	10	7	-2	-1	3
Fc1ccc(CSc2ncnc3ccccc23)cc1	2	-8	2	-13	62*	-3
CSc1cccc(NC(=O)C2C3C=CC4(O3)C2C(=O)N(CCN2CCOCC2)C4C(=O)NC2CCCCC2)c1 (centres undefined)	5	15	1	1	37*	-1
C(/C=C/c1ccco1)=N/N1CCN(c2ccccc2)CC1	-6	3	-1	1	59*	1
Fc1ccc(-n2nnc(-c3ccccc3Cl)n2)cc1	-4	3	-1	2	14	-3
c1ccc2c(-c3nc(-c4ccncc4)no3)cccc2c1	6	-24	-5	-6	98	-11
O=C(Sc1ccc(Cl)cc1)c1ccccn1	6	-7	0	-6	55*	3
COCCn1c(CCC(=O)O)nc2c1c(=O)[nH]c(=O)n2CC(C)C	-13	-7	0	5	32*	1
CCC[C@H]1[C@@H](NC(=O)c2ccc(C)cc2)CC[C@@]23CCCN2C(=O)CCC[C@@H]13	-4	.	0	.	.	.
Cc1ccc(Cn2cc(CN3[C@H](c4ccccc4)COc4cc(Br)ccc4S3(=O)=O)nn2)cc1	-6	.	-1	.	.	.
CN1/C(=C/C(=O)CSc2ccccc2C(=O)O)C(C)(C)c2ccccc21	-10	0	-7	13	36*	1
COc1cccc2c1C(=O)c1c(O)c3c(c(O)c1C2=O)C[C@](O)(C(C)=O)C[C@H]3O[C@@H]1C[C@@H](N)[C@@H](O)[C@@H](C)O1	25*	18	+	11	73	-10
COc1c(O)cc2c(c1O)[C@@H]1O[C@H](CO)[C@@H](O)[C@H](O)[C@H]1OC2=O	-1	3	7	1	-1	1
SMILES	DDE Tn7 FP inh	PolyA inhibitor	DDE Tn6 FP inh	MT1-MMP act inh	SKN-1 inh	DAGLB inhibitor
N#Cc1ccc(CN2CCN(C(=O)c3cc(C4CC4)nn3-c3ccccc3)CC2)cc1	0	.	-1	3	38*	-2
CC(=O)NC(Cc1cc(C)ccc1C)C(=O)N1CCN(C(=O)Nc2ccc(C(C)=O)cc2)CC1 (centres undefined)	15*	-4	8	1	-2	3
C=CCSc1nnc2nc3c(nn12)c1cc(C)ccc1n3CC=C	-5	-6	-2	-1	38*	18
Cc1cn([C@H]2C[C@H](O)[C@@H](/C=C/C(=O)NCC(c3ccccc3)c3ccccc3)O2)c(=O)[nH]c1=O	-4	.	1	2	22	.
O=C1CCc2cc(S(=O)(=O)N3CCN(Cc4cccc5c4OCO5)CC3)ccc2N1	-3	.	3	.	.	.
COC(=O)[C@H](C(C)C)N(Cc1cn(Cc2ccc(C)cc2)nn1)S(=O)(=O)c1ccccc1Br	4	.	5	.	.	.
CCCC(=O)N1CCC[C@]2(CC[C@H](CCC(=O)OCC)O2)C1	-3	.	0	.	.	.
COC(CNC(=O)c1ccc2c3c(onc13)-c1ccccc1C2=O)OC	2	-25	6	34*	59	15
c1ccc(C2=NN(c3ccccc3)CC2)cc1	0	-11	-2	7	10	-1
Cn1c(SCC2CCC2)nnc1-c1ccco1	0	.	2	.	.	.
CC(C)(C)NC(=O)CN(C(=O)CCN1CCCc2ccccc21)C(C)(C)C	2	-15	-1	-24	40*	-2
C/C(C=Nn1c(-c2ccc(F)cc2)n[nH]c1=S)=C/c1ccco1	-3	.	6	.	.	.
O=C(c1cccc(Cl)c1)N(Cc1cccs1)C1CCS(=O)(=O)C1 (centres undefined)	-2	6	8	2	36*	1
O=C(Nc1nc(-c2cc(F)ccc2F)cs1)c1ccccn1	-6	-28	11	2	38*	-18
O=C(Nc1cccc(Br)c1)OC1CC2CC1[C@H]1CCCCN1C2 (some centres undefined)	8	.	6	.	.	.
O=[N+]([O-])c1ccc2nc(-c3ccccc3)oc2c1	0	-30	-7	1	42*	-11
Cc1ccc(NC(=O)COC(=O)c2ccc3c(c2)OCCO3)cc1S(=O)(=O)N1CCOCC1	-7	9	1	8	1	1
C=CCOc1c(Cl)cc(CNCCC)cc1Cl	7	5	12	4	6	-2
Cc1ccccc1-n1nc2c(c1NC(=O)C1CCCC1)CS(=O)(=O)C2	-3	-1	6	-8	24	-1
CCOC(=O)c1c(C)[nH]c(O)c1C=Nc1ccccc1	-3	-13	0	-11	16	1
Cc1c(Cl)cnc(NC(=O)COC(=O)/C=C/c2ccco2)c1Cl	3	.	-3	-10	16	5
O=C(CSc1nnc(CNc2ccc(F)cc2)n1Cc1ccco1)NC1CC1	4	5	-7	-10	46*	0
O=C(Nc1ccc(C(O)(C(F)(F)F)C(F)(F)F)cc1)c1ccccc1C(F)(F)F	5	.	5	.	.	.
CC(C)OC(=O)CN1CCN(C2c3ccccc3-c3ccccc32)CC1	-2	1	-6	6	38*	-4

Bioassay records (PubChem)
